Results published in ChEMBL document CHEMBL4118245, “Stereoselective synthesis of new rac-quercitols containing hydroxymethyl groups as glucosidase inhibitors” (Bioorg Med Chem Lett, 2018).

Key:
Saccharomyces cerevisiae [1] = test: Inhibition of Saccharomyces cerevisiae alpha-glucosidase at 10 uM using 4-nitrophenyl D-glucopyranoside as substrate after 3 mins by UV/Vis spectrophotometric method relative to control
Method in brief: (§1)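 Compounds were tested at 10, 20, 25, 45, 80, 120 and 180 µM, with percent enzyme inhibition reported at each level. Acarbose served as the positive control. The study ran four experiments per compound, each in triplicate, and reports mean ± S.D. IC50 is the concentration giving 50% inhibition of enzyme activity under the assay conditions, taken from this concentration series.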

Saccharomyces cerevisiae [2] = test: Inhibition of Saccharomyces cerevisiae alpha-glucosidase at 20 uM using 4-nitrophenyl D-glucopyranoside as substrate after 3 mins by UV/Vis spectrophotometric method relative to control; method in brief: as §1
Saccharomyces cerevisiae [3] = test: Inhibition of Saccharomyces cerevisiae alpha-glucosidase at 25 uM using 4-nitrophenyl D-glucopyranoside as substrate after 3 mins by UV/Vis spectrophotometric method relative to control; method in brief: as §1
Saccharomyces cerevisiae [4] = test: Inhibition of Saccharomyces cerevisiae alpha-glucosidase at 45 uM using 4-nitrophenyl D-glucopyranoside as substrate after 3 mins by UV/Vis spectrophotometric method relative to control; method in brief: as §1
Saccharomyces cerevisiae [5] = test: Inhibition of Saccharomyces cerevisiae alpha-glucosidase at 80 uM using 4-nitrophenyl D-glucopyranoside as substrate after 3 mins by UV/Vis spectrophotometric method relative to control; method in brief: as §1
Saccharomyces cerevisiae [6] = test: Inhibition of Saccharomyces cerevisiae alpha-glucosidase at 120 uM using 4-nitrophenyl D-glucopyranoside as substrate after 3 mins by UV/Vis spectrophotometric method relative to control; method in brief: as §1
Saccharomyces cerevisiae [7] = test: Inhibition of Saccharomyces cerevisiae alpha-glucosidase at 180 uM using 4-nitrophenyl D-glucopyranoside as substrate after 3 mins by UV/Vis spectrophotometric method relative to control; method in brief: as §1
Prunus dulcis [8] = test: Inhibition of almond beta-glucosidase at 10 uM using p-nitrophenyl D-glucopyranoside as substrate after 3 mins by UV/Vis spectrophotometric method relative to control; method in brief: as §1
Prunus dulcis [9] = test: Inhibition of almond beta-glucosidase at 20 uM using p-nitrophenyl D-glucopyranoside as substrate after 3 mins by UV/Vis spectrophotometric method relative to control; method in brief: as §1
Prunus dulcis [10] = test: Inhibition of almond beta-glucosidase at 25 uM using p-nitrophenyl D-glucopyranoside as substrate after 3 mins by UV/Vis spectrophotometric method relative to control; method in brief: as §1
Prunus dulcis [11] = test: Inhibition of almond beta-glucosidase at 45 uM using p-nitrophenyl D-glucopyranoside as substrate after 3 mins by UV/Vis spectrophotometric method relative to control; method in brief: as §1
Prunus dulcis [12] = test: Inhibition of almond beta-glucosidase at 80 uM using p-nitrophenyl D-glucopyranoside as substrate after 3 mins by UV/Vis spectrophotometric method relative to control; method in brief: as §1
Prunus dulcis [13] = test: Inhibition of almond beta-glucosidase at 120 uM using p-nitrophenyl D-glucopyranoside as substrate after 3 mins by UV/Vis spectrophotometric method relative to control; method in brief: as §1
Prunus dulcis [14] = test: Inhibition of almond beta-glucosidase at 180 uM using p-nitrophenyl D-glucopyranoside as substrate after 3 mins by UV/Vis spectrophotometric method relative to control; method in brief: as §1
[15] = Inhibition of almond beta-glucosidase using p-nitrophenyl D-glucopyranoside as substrate after 3 mins by UV/Vis spectrophotometric method; design: species or system Prunus dulcis; method in brief: as §1
[16] = Inhibition of Saccharomyces cerevisiae alpha-glucosidase using 4-nitrophenyl D-glucopyranoside as substrate after 3 mins by UV/Vis spectrophotometric method; method in brief: as §1

Row | inhibition (Saccharomyces cerevisiae [1]) [%] | inhibition (Saccharomyces cerevisiae [2]) [%] | inhibition (Saccharomyces cerevisiae [3]) [%] | inhibition (Saccharomyces cerevisiae [4]) [%] | inhibition (Saccharomyces cerevisiae [5]) [%] | inhibition (Saccharomyces cerevisiae [6]) [%] | inhibition (Saccharomyces cerevisiae [7]) [%] | inhibition (Prunus dulcis [8]) [%] | inhibition (Prunus dulcis [9]) [%] | inhibition (Prunus dulcis [10]) [%] | inhibition (Prunus dulcis [11]) [%] | inhibition (Prunus dulcis [12]) [%] | inhibition (Prunus dulcis [13]) [%] | inhibition (Prunus dulcis [14]) [%] | IC50 [15] [µM] | IC50 [16] [µM] | Compound
1 | 2 | 6 | 14 | 19 | 20 | 22 | 25 | 18 | 20.4 | 29 | 34.3 | 37.5 | 42.7 | 51.8 | 198 |  | OC[C@H]1C[C@H](O)[C@H](O)[C@H](O)[C@H]1CO
2 | 15.8 | 18.8 | 19.4 | 19.9 | 21.4 | 37.6 | 42.2 | 3.4 | 27.8 | 28.4 | 30.4 | 31.8 | 32.1 | 33.3 |  |  | OC[C@H]1C[C@@H](O)[C@H](O)[C@H](O)[C@H]1CO
3 | 22 | 30 | 33 | 46 | 60 | 63 | 74 | 17 | 25 | 29 | 39 | 52 | 60 | 66 | 57.8 | 52.5 | C[C@H]1O[C@H](O[C@H]2[C@H](O)[C@@H](O)[C@@H](O[C@H]3[C@H](O)[C@@H](O)C(O)O[C@@H]3CO)O[C@@H]2CO)[C@H](O)[C@@H](O)[C@@H]1N[C@H]1C=C(CO)[C@@H](O)[C@H](O)[C@H]1O (some centres undefined) [ACARBOSE]
4 | 10 | 13 | 19 | 21 | 31 | 40 | 42 | 2.2 | 4.98 | 12.7 | 13.7 | 19.1 | 20.2 | 30.8 |  |  | OC[C@H]1C[C@H](O)[C@@H](O)[C@@H](O)[C@H]1CO
